# ChEMBL document CHEMBL4020827, “Targeting Multiple Effector Pathways in Pancreatic Ductal Adenocarcinoma with a G-Quadruplex-Binding Small Molecule” (J Med Chem, 2018)
# Key:
# MIA PaCa-2 [1] = assay: Effect on IGF2 gene expression in human MIAPaCa2 cells at 400 nM after 24 hrs by RNA sequence analysis relative to control; format: functional
# In short: (§1)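 PANC-1 (0.35 x 10^6) or MIA PaCa-2 (1.5 x 10^6) cells seeded overnight in 60 mm plates, then exposed to 400 nM compound for 6 or 24 h; untreated cells as controls. Cells were mycoplasma-free and STR-certified. Differential expression by RNA-seq, called at FDR < 0.1.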
# MCF7 = assay: Growth inhibition of human MCF7 cells after 96 hrs by SRB assay; format: functional, cell-based; settings: MCF7, 96 h
# PANC-1 [2] = assay: Effect on RPTOR gene expression in human PANC1 cells at 400 nM after 24 hrs by RNA sequence analysis relative to control; format: functional
# In short: (§2)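 RNA-seq: cells seeded overnight in 60 mm plates (PANC-1 0.35 x 10^6, MIA PaCa-2 1.5 x 10^6 cells/well), then exposed to 400 nM compound for 6 or 24 h against untreated controls. Cell lines mycoplasma-free by RNA-capture ELISA and STR-profiled. Differentially expressed genes called at FDR < 0.1.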
# PANC-1 [3] = assay: Effect on IGF2 gene expression in human PANC1 cells at 400 nM after 24 hrs by RNA sequence analysis relative to control; format: functional; in short: as §1
# MIA PaCa-2 [4] = assay: Effect on PIK3R2 gene expression in human MIAPaCa2 cells at 400 nM after 6 hrs by RNA sequence analysis relative to control; format: functional
# MIA PaCa-2 [5] = assay: Effect on PFKFB4 gene expression in human MIAPaCa2 cells at 400 nM after 6 hrs by RNA sequence analysis relative to control; format: functional
# PANC-1 [6] = assay: Effect on GLI2 gene expression in human PANC1 cells at 400 nM after 6 hrs by RNA sequence analysis relative to control; format: functional; in short: as §1
# PANC-1 [7] = assay: Effect on CBFA2T3 gene expression in human PANC1 cells at 400 nM after 24 hrs by RNA sequence analysis relative to control; format: functional; in short: as §1
# PANC-1 [8] = assay: Effect on AKT1S1 gene expression in human PANC1 cells at 400 nM after 24 hrs by RNA sequence analysis relative to control; format: functional; in short: as §1
# MIA PaCa-2 [9] = assay: Effect on TEAD3 gene expression in human MIAPaCa2 cells at 400 nM after 6 hrs by RNA sequence analysis relative to control; format: functional; in short: as §2
# [10] = Binding affinity to 5'-FAM/3'-TAMRA labeled KRAS32 promoter G-quadruplex DNA (unknown origin) assessed as change in melting temperature at 1 uM by FRET assay
# In short: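 FRET melting of FAM/TAMRA dual-labelled promoter G4 oligonucleotides, 400 nM, annealed at 95 °C for 10 min in 60 mM potassium cacodylate (pH 7.4) then cooled to RT. Ligand at 1 μM in solution with 50 mM K+. Fluorescence (ex 450–495, em 515–545 nm) read every 0.5 °C over 30–100 °C with a 30 sec hold per step. ΔTm from curve fitting; triplicate measurements.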
# PANC-1 [11] = assay: Effect on SHANK2 gene expression in human PANC1 cells at 400 nM after 24 hrs by RNA sequence analysis relative to control; format: functional; in short: as §2
# Homo sapiens = organism: Homo sapiens; assay: Stabilization of G-quadruplex DNA in human PANC1 cells assessed as induction of DNA damage at G4 site by measuring increase in colocalization of BG4 and 53BP1 foci at 400 nM after 24 hrs by FITC/Cy5/DAPI staining based immunofluorescence assay relative to control; format: cell-based
# MIA PaCa-2 [12] = assay: Effect on MAPK9 gene expression in human MIAPaCa2 cells at 400 nM after 6 hrs by RNA sequence analysis relative to control; format: functional
# PANC-1 [13] = assay: Effect on mLST8 gene expression in human PANC1 cells at 400 nM after 6 hrs by RNA sequence analysis relative to control; format: functional
# MIA PaCa-2 [14] = assay: Effect on MAPK9 gene expression in human MIAPaCa2 cells at 400 nM after 24 hrs by RNA sequence analysis relative to control; format: functional
# MIA PaCa-2 [15] = assay: Effect on PFKFB4 gene expression in human MIAPaCa2 cells at 400 nM after 24 hrs by RNA sequence analysis relative to control; format: functional
# MIA PaCa-2 [16] = assay: Effect on ARF6 gene expression in human MIAPaCa2 cells at 400 nM after 6 hrs by RNA sequence analysis relative to control; format: functional; in short: as §1
# [17] = Solubility of the compound in saline; format: physicochemical
# MIA PaCa-2 [18] = assay: Effect on PRKCZ gene expression in human MIAPaCa2 cells at 400 nM after 6 hrs by RNA sequence analysis relative to control; format: functional; in short: as §2
# PANC-1 [19] = assay: Effect on MAPK9 gene expression in human PANC1 cells at 400 nM after 24 hrs by RNA sequence analysis relative to control; format: functional
# MIA PaCa-2 [20] = assay: Effect on PCK2 gene expression in human MIAPaCa2 cells at 400 nM after 24 hrs by RNA sequence analysis relative to control; format: functional
# PANC-1 [21] = assay: Effect on ROBO3 gene expression in human PANC1 cells at 400 nM after 6 hrs by RNA sequence analysis relative to control; format: functional; in short: as §2
# MIA PaCa-2 [22] = assay: Effect on GLI4 gene expression in human MIAPaCa2 cells at 400 nM after 24 hrs by RNA sequence analysis relative to control; format: functional; in short: as §1
# PANC-1 [23] = assay: Effect on PIK3R2 gene expression in human PANC1 cells at 400 nM after 6 hrs by RNA sequence analysis relative to control; format: functional
# PANC-1 [24] = assay: Effect on PCK2 gene expression in human PANC1 cells at 400 nM after 24 hrs by RNA sequence analysis relative to control; format: functional
# MIA PaCa-2 [25] = assay: Effect on MAPK12 gene expression in human MIAPaCa2 cells at 400 nM after 24 hrs by RNA sequence analysis relative to control; format: functional
# MIA PaCa-2 [26] = assay: Effect on CBFA2T3 gene expression in human MIAPaCa2 cells at 400 nM after 24 hrs by RNA sequence analysis relative to control; format: functional; in short: as §1
# MIA PaCa-2 [27] = assay: Effect on ROBO3 gene expression in human MIAPaCa2 cells at 400 nM after 24 hrs by RNA sequence analysis relative to control; format: functional; in short: as §2
# MIA PaCa-2 [28] = assay: Effect on FASN gene expression in human MIAPaCa2 cells at 400 nM after 6 hrs by RNA sequence analysis relative to control; format: functional; in short: as §1
# PANC-1 [29] = assay: Effect on PIK3R2 gene expression in human PANC1 cells at 400 nM after 24 hrs by RNA sequence analysis relative to control; format: functional
# PANC-1 [30] = assay: Effect on TEAD3 gene expression in human PANC1 cells at 400 nM after 24 hrs by RNA sequence analysis relative to control; format: functional; in short: as §2
# MIA PaCa-2 [31] = assay: Effect on PARD6A gene expression in human MIAPaCa2 cells at 400 nM after 6 hrs by RNA sequence analysis relative to control; format: functional
# PANC-1 [32] = assay: Effect on PIK3R3 gene expression in human PANC1 cells at 400 nM after 24 hrs by RNA sequence analysis relative to control; format: functional
# Mus musculus = assay: Hepatotoxicity in CD-1 nude mouse xenografted with human MIAPaCa2 cells at 15 mg/kg, iv administered twice weekly for 4 weeks by hematoxylin and eosin staining based assay; format: toxicity, organism-based; settings: in vivo, 672 h
compound,measurement,setting,value
O=C1c2ccc3c4c(c(NCCN5CCCC5)cc(c24)C(=O)N1CCCN1CCOCC1)C(=O)N(CCCN1CCOCC1)C3=O,log2FC,MIA PaCa-2 [1],0.72
same,IC50,MCF7,159 nM
same,log2FC,PANC-1 [2],-0.5
same,log2FC,PANC-1 [3],-1.53
same,log2FC,MIA PaCa-2 [4],-0.55
same,log2FC,MIA PaCa-2 [5],-1.02
same,log2FC,PANC-1 [6],-0.67
same,log2FC,PANC-1 [7],-2.25
same,log2FC,PANC-1 [8],-0.83
same,log2FC,MIA PaCa-2 [9],-1.06
same,ΔTm,[10],9.6 °C
same,log2FC,PANC-1 [11],-0.44
same,Activity,Homo sapiens,50%
same,log2FC,MIA PaCa-2 [12],-0.09
same,log2FC,PANC-1 [13],-0.54
same,log2FC,MIA PaCa-2 [14],-0.6
same,log2FC,MIA PaCa-2 [15],-0.93
same,log2FC,MIA PaCa-2 [16],-0.89
same,solubility,[17],> 10000 µg/mL
same,log2FC,MIA PaCa-2 [18],-1.87
same,log2FC,PANC-1 [19],-0.75
same,log2FC,MIA PaCa-2 [20],-0.82
same,log2FC,PANC-1 [21],-0.75
same,log2FC,MIA PaCa-2 [22],-1.85
same,log2FC,PANC-1 [23],-0.45
same,log2FC,PANC-1 [24],-0.56
same,log2FC,MIA PaCa-2 [25],-1.23
same,log2FC,MIA PaCa-2 [26],-2.86
same,log2FC,MIA PaCa-2 [27],-0.53
same,log2FC,MIA PaCa-2 [28],-0.06
same,log2FC,PANC-1 [29],-0.88
same,log2FC,PANC-1 [30],0.07
same,log2FC,MIA PaCa-2 [31],-0.83
same,log2FC,PANC-1 [32],-0.54
same,Activity,Mus musculus,Non-Toxic
